Test results taken from ChEMBL document CHEMBL1149778, “Synthesis of some novel 2,4-disubstituted thiazoles as possible antimicrobial agents” (2008).
Values after ≈ are worked out from the molar mass of the structure shown.

Tests used:
Pseudomonas aeruginosa [1] = assay: Antibacterial activity against Pseudomonas aeruginosa ATTC 27853 assessed as zone of inhibition after 16 to 18 hrs by serial plate dilution method; type: functional, ATCC27853
Procedure, shortened: (§1)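 Agar well diffusion: 20 ml agar per dish seeded with bacterial suspension, excess decanted, dishes held 1 h at 37 °C. Wells punched, compounds in DMSO added at their MIC levels, DMSO wells as control. Zone of inhibition measured.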

Bacillus subtilis [2] = assay: Antibacterial activity against Bacillus subtilis after 16 to 18 hrs by serial plate dilution method; type: functional
Procedure, shortened: (§2)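 MIC by broth serial dilution: compound serially diluted in Mueller-Hinton broth, tubes adjusted to […] with phosphate buffer. Standardized bacterial suspension inoculated, incubated 16-18 h at 37 °C. MIC read as the lowest concentration with no visible growth.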

Staphylococcus aureus [3] = assay: Antibacterial activity against Staphylococcus aureus ATTC 25923 assessed as zone of inhibition after 16 to 18 hrs by serial plate dilution method; type: functional; procedure, shortened: as §1
Escherichia coli [4] = assay: Antibacterial activity against Escherichia coli ATTC 25922 assessed as zone of inhibition after 16 to 18 hrs by serial plate dilution method; type: functional, ATCC25922; procedure, shortened: as §1
Pseudomonas aeruginosa [5] = assay: Antibacterial activity against Pseudomonas aeruginosa ATTC 27853 after 16 to 18 hrs by serial plate dilution method; type: functional; conditions: ATCC27853; procedure, shortened: as §2
[6] = tested on: Trichophyton mentagrophytes; assay: Antifungal activity against Trichophyton mentagrophytes assessed as zone of inhibition by serial plate dilution method; type: functional
Procedure, shortened: (§3)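 Sabouraud agar (peptone, D-glucose, agar; pH 5.7), 20 ml per dish, lawned with a saline spore suspension from a loopful of fungus. Excess decanted, plates dried 1 h at 37 °C. Wells punched and compounds in DMSO added, DMSO as control. Triplicate plates, 37 °C for 3-4 days; inhibition-zone diameter measured.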

Talaromyces marneffei [7] = assay: Antifungal activity against Penicillium marneffei by serial plate dilution method; type: functional
Aspergillus flavus [8] = assay: Antifungal activity against Aspergillus flavus NCIM No.524 assessed as zone of inhibition by serial plate dilution method; type: functional; procedure, shortened: as §3
Aspergillus fumigatus [9] = assay: Antifungal activity against Aspergillus fumigatus NCIM No.902 by serial plate dilution method; type: functional
Aspergillus fumigatus [10] = assay: Antifungal activity against Aspergillus fumigatus NCIM No.902 assessed as zone of inhibition by serial plate dilution method; type: functional; procedure, shortened: as §3
Escherichia coli [11] = assay: Antibacterial activity against Escherichia coli ATTC 25922 after 16 to 18 hrs by serial plate dilution method; type: functional; conditions: ATCC25922; procedure, shortened: as §2
Talaromyces marneffei [12] = assay: Antifungal activity against Penicillium marneffei assessed as zone of inhibition by serial plate dilution method; type: functional; procedure, shortened: as §3
Bacillus subtilis [13] = assay: Antibacterial activity against Bacillus subtilis assessed as zone of inhibition after 16 to 18 hrs by serial plate dilution method; type: functional; procedure, shortened: as §1
Aspergillus flavus [14] = assay: Antifungal activity against Aspergillus flavus NCIM No.524 by serial plate dilution method; type: functional
[15] = tested on: Trichophyton mentagrophytes; assay: Antifungal activity against Trichophyton mentagrophytes by serial plate dilution method; type: functional
Staphylococcus aureus [16] = assay: Antibacterial activity against Staphylococcus aureus ATTC 25923 after 16 to 18 hrs by serial plate dilution method; type: functional; procedure, shortened: as §2

| Structure (SMILES) | MIC (Bacillus subtilis [2]) [µg/mL] | MIC (Pseudomonas aeruginosa [5]) [µg/mL] | MIC (Talaromyces marneffei [7]) [µg/mL] | MIC (Aspergillus fumigatus [9]) [µg/mL] | MIC (Escherichia coli [11]) [µg/mL] | MIC (Aspergillus flavus [14]) [µg/mL] | MIC [15] [µg/mL] | MIC (Staphylococcus aureus [16]) [µg/mL] | inhibition zone (IZ) (Pseudomonas aeruginosa [1]) [mm] | inhibition zone (IZ) (Staphylococcus aureus [3]) [mm] | inhibition zone (IZ) (Escherichia coli [4]) [mm] | inhibition zone (IZ) [6] [mm] | inhibition zone (IZ) (Aspergillus flavus [8]) [mm] | inhibition zone (IZ) (Aspergillus fumigatus [10]) [mm] | inhibition zone (IZ) (Talaromyces marneffei [12]) [mm] | inhibition zone (IZ) (Bacillus subtilis [13]) [mm] |
| --- | --- | --- | --- | --- | --- | --- | --- | --- | --- | --- | --- | --- | --- | --- | --- | --- |
| Clc1ccc(-c2csc(-c3cc(Cl)cc(Cl)c3Cl)n2)cc1 | 25 (≈ 66.6 µM) | 6.25 (≈ 16.7 µM) | 25 (≈ 66.6 µM) | 6.25 (≈ 16.7 µM) | 6.25 (≈ 16.7 µM) | 25 (≈ 66.6 µM) | 6.25 (≈ 16.7 µM) | 12.5 (≈ 33.3 µM) | 16 | 11 | 16 | 16 | <10 | 16 | <10 | <10 |
| O=[N+]([O-])c1ccc(-c2csc(-c3cc(Cl)cc(Cl)c3Cl)n2)cc1 | 25 (≈ 64.8 µM) | 6.25 (≈ 16.2 µM) | 25 (≈ 64.8 µM) | 12.5 (≈ 32.4 µM) | 6.25 (≈ 16.2 µM) | 12.5 (≈ 32.4 µM) | 25 (≈ 64.8 µM) | 12.5 (≈ 32.4 µM) | 16 | 11 | 16 | <10 | 11 | 11 | <10 | <10 |
| Cc1cc(C2CCCCC2)n(O)c(=O)c1.NCCO [CICLOPIROX OLAMINE] | – | – | 6.25 | 6.25 | – | 6.25 | 6.25 | – | – | – | – | 16 | 16 | 16 | 16 | – |
| Clc1cc(Cl)c(Cl)c(/C=N/Nc2nc(-c3cccnc3)cs2)c1 | 12.5 (≈ 32.6 µM) | 12.5 (≈ 32.6 µM) | 6.25 (≈ 16.3 µM) | 6.25 (≈ 16.3 µM) | 12.5 (≈ 32.6 µM) | 6.25 (≈ 16.3 µM) | 6.25 (≈ 16.3 µM) | 25 (≈ 65.2 µM) | 11 | <10 | 11 | 16 | 16 | 16 | 16 | 10 |
| Clc1cc(Cl)c(Cl)c(-c2nc(-c3cccnc3)cs2)c1 | 12.5 (≈ 36.6 µM) | 25 (≈ 73.2 µM) | 6.25 (≈ 18.3 µM) | 6.25 (≈ 18.3 µM) | 12.5 (≈ 36.6 µM) | 6.25 (≈ 18.3 µM) | 6.25 (≈ 18.3 µM) | 12.5 (≈ 36.6 µM) | <10 | 11 | 11 | 16 | 16 | 16 | 16 | 11 |
| Clc1cc(Cl)c(Cl)c(/C=N/Nc2nc(-c3ccc(-c4ccccc4)cc3)cs2)c1 | 6.25 (≈ 13.6 µM) | 25 (≈ 54.5 µM) | 6.25 (≈ 13.6 µM) | 6.25 (≈ 13.6 µM) | 25 (≈ 54.5 µM) | 6.25 (≈ 13.6 µM) | 6.25 (≈ 13.6 µM) | 6.25 (≈ 13.6 µM) | <10 | 16 | <10 | 16 | 16 | 16 | 16 | 16 |
| COc1ccc(-c2csc(N/N=C/c3cc(Cl)cc(Cl)c3Cl)n2)cc1 | 25 (≈ 60.6 µM) | 25 (≈ 60.6 µM) | 25 (≈ 60.6 µM) | 25 (≈ 60.6 µM) | 25 (≈ 60.6 µM) | 25 (≈ 60.6 µM) | 12.5 (≈ 30.3 µM) | 25 (≈ 60.6 µM) | <10 | <10 | <10 | 11 | <10 | <10 | <10 | <10 |
| Clc1cc(Cl)c(Cl)c(-c2nc(-c3ccc(-c4ccccc4)cc3)cs2)c1 | 12.5 (≈ 30 µM) | 12.5 (≈ 30 µM) | 6.25 (≈ 15 µM) | 6.25 (≈ 15 µM) | 25 (≈ 60 µM) | 6.25 (≈ 15 µM) | 6.25 (≈ 15 µM) | 12.5 (≈ 30 µM) | 11 | 11 | <10 | 16 | 16 | 16 | 16 | 11 |
| COc1ccc(-c2csc(-c3cc(Cl)cc(Cl)c3Cl)n2)cc1 | 12.5 (≈ 33.7 µM) | 12.5 (≈ 33.7 µM) | 25 (≈ 67.4 µM) | 25 (≈ 67.4 µM) | 6.25 (≈ 16.9 µM) | 25 (≈ 67.4 µM) | 25 (≈ 67.4 µM) | 12.5 (≈ 33.7 µM) | 11 | 11 | 16 | <10 | <10 | <10 | <10 | 11 |

More lines, main results first:

| MIC (Bacillus subtilis [2]) [µg/mL] | MIC (Pseudomonas aeruginosa [5]) [µg/mL] | MIC (Talaromyces marneffei [7]) [µg/mL] | MIC (Aspergillus fumigatus [9]) [µg/mL] | MIC (Escherichia coli [11]) [µg/mL] | MIC (Aspergillus flavus [14]) [µg/mL] | MIC [15] [µg/mL] | MIC (Staphylococcus aureus [16]) [µg/mL] | Structure (SMILES) | inhibition zone (IZ) (Pseudomonas aeruginosa [1]) [mm] | inhibition zone (IZ) (Staphylococcus aureus [3]) [mm] | inhibition zone (IZ) (Escherichia coli [4]) [mm] | inhibition zone (IZ) [6] [mm] | inhibition zone (IZ) (Aspergillus flavus [8]) [mm] | inhibition zone (IZ) (Aspergillus fumigatus [10]) [mm] | inhibition zone (IZ) (Talaromyces marneffei [12]) [mm] | inhibition zone (IZ) (Bacillus subtilis [13]) [mm] |
| --- | --- | --- | --- | --- | --- | --- | --- | --- | --- | --- | --- | --- | --- | --- | --- | --- |
| 6.25 (≈ 15 µM) | 6.25 (≈ 15 µM) | 6.25 (≈ 15 µM) | 25 (≈ 60 µM) | 6.25 (≈ 15 µM) | 6.25 (≈ 15 µM) | 25 (≈ 60 µM) | 6.25 (≈ 15 µM) | Cc1cc(C)nc(SCc2csc(-c3cc(Cl)cc(Cl)c3Cl)n2)n1 | 16 | 16 | 16 | <10 | 16 | <10 | 16 | 16 |
| 1.56 (≈ 4.71 µM) | – | – | – | – | – | – | – | O=C(O)c1cn(C2CC2)c2cc(N3CCNCC3)c(F)cc2c1=O [CIPROFLOXACIN] | 16 | 16 | 16 | – | – | – | – | 21 |
| 6.25 (≈ 15.6 µM) | 6.25 (≈ 15.6 µM) | 6.25 (≈ 15.6 µM) | 25 (≈ 62.5 µM) | 6.25 (≈ 15.6 µM) | 6.25 (≈ 15.6 µM) | 25 (≈ 62.5 µM) | 6.25 (≈ 15.6 µM) | NC(=O)c1cc(-c2csc(-c3cc(Cl)cc(Cl)c3Cl)n2)ccc1O | 16 | 16 | 16 | <10 | 16 | <10 | 16 | 16 |
| 6.25 (≈ 16.2 µM) | 6.25 (≈ 16.2 µM) | 25 (≈ 64.6 µM) | 12.5 (≈ 32.3 µM) | 6.25 (≈ 16.2 µM) | 12.5 (≈ 32.3 µM) | 12.5 (≈ 32.3 µM) | 6.25 (≈ 16.2 µM) | CSc1ccc(-c2csc(-c3cc(Cl)cc(Cl)c3Cl)n2)cc1 | 16 | 16 | 16 | 11 | 11 | 11 | <10 | 16 |
| 6.25 (≈ 14.1 µM) | 6.25 (≈ 14.1 µM) | 12.5 (≈ 28.3 µM) | 12.5 (≈ 28.3 µM) | 6.25 (≈ 14.1 µM) | 12.5 (≈ 28.3 µM) | 12.5 (≈ 28.3 µM) | 6.25 (≈ 14.1 µM) | NC(=O)c1cc(-c2csc(N/N=C/c3cc(Cl)cc(Cl)c3Cl)n2)ccc1O | 16 | 16 | 16 | 11 | 11 | 11 | 11 | 16 |
